ChEMBL document CHEMBL2057104, “Identification of myricetin and scutellarein as novel chemical inhibitors of the SARS coronavirus helicase, nsP13” (Bioorg Med Chem Lett, 2012)
Active and inactive are the calls of the source. How the calls were made is not given here.

How the values were obtained:
Hepacivirus hominis [1] = assay: Inhibition of HCV NS3 helicase overexpressed in Escherichia coli BL21(DE3) assessed as inhibition of DNA unwinding activity at 10 uM by FRET assay
[2] = Inhibition of SARS coronavirus nsP13 ATP hydrolysis activity expressed in Escherichia coli Rosetta assessed as inhibition of inorganic phosphate release by AM/MG-based colometric analysis in the presence of M13 ssDNA; parameters: species or system Severe acute respiratory syndrome-related coronavirus
Method in brief: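 ATP hydrolysis was measured colorimetrically as phosphate complex formation with ammonium molybdate/malachite green. Reactions ran with a range of compound concentrations. IC50 was derived from the concentration series.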

[3] = tested on: Severe acute respiratory syndrome-related coronavirus; assay: Inhibition of SARS coronavirus nsP13 ATP hydrolysis activity expressed in Escherichia coli Rosetta assessed as inhibition of inorganic phosphate release at 10 uM by AM/MG-based colometric analysis in the presence of M13 ssDNA
[4] = tested on: Severe acute respiratory syndrome-related coronavirus; assay: Inhibition of SARS coronavirus nsP13 helicase activity expressed in Escherichia coli Rosetta assessed inhibition of DNA unwinding activity at 10 uM by FRET assay
Method in brief: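 FRET dsDNA-unwinding assay using fluorescein/TAMRA-labelled duplex. When nsP13 unwinds the duplex, fluorescein emission is unquenched. Compound was added to the unwinding reaction at 10 µM, and fluorescence was read at 535 nm.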

MCF-10A = assay: Cytotoxicity in human MCF10A cells at 2 uM measured every 24 hrs for 3 days by hemocytometry; format: cell-based; conditions: 72 h
Method in brief: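 MCF10A breast epithelial cells grown at 37°C in 5% CO2 and seeded at 2.0 × 10^5 per well. They were exposed to compound at 2 µM and harvested every 24 h for 3 days. Viable cells were counted by hemacytometer. Results are mean ± standard deviation, n = 6, compared by Student t-test.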

Hepacivirus hominis [5] = assay: Inhibition of HCV NS3 helicase ATP hydrolysis activity overexpressed in Escherichia coli BL21(DE3) assessed as inhibition of inorganic phosphate release by AM/MG-based colometric analysis in the presence of M13 ssDNA

Compound: O=c1cc(-c2ccc(O)cc2)oc2cc(O)c(O)c(O)c12 [SCUTELLAREIN]
- inhibition (Hepacivirus hominis [1]): inactive
- IC50 [2]: 860 nM
- inhibition [3]: > 90%
- inhibition [4]: inactive
- Activity (MCF-10A): Non-toxic
- inhibition (Hepacivirus hominis [5]): inactive
